Data published in the EternaBench riboswitch data.

Tested on: MS2 coat protein
Test: apparent Kd, MS2 coat protein; higher = weaker binding; RNA-MaP array; FMN 200 µM where present
Method in brief: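 Two titrations, one without ligand and one with constant ligand, were run with SNAP-549-labelled MS2 coat protein from 0.7 or 1.5 nM, doubling to 3 µM. The targets were designs transcribed by stalled E. coli RNA polymerase on Illumina sequencing-chip clusters, in 100 mM Tris-HCl pH 7.5, 80 mM KCl, 4 mM MgCl2, BSA, DTT, yeast tRNA and Tween-20. The apparent Kd is the median of filtered per-cluster binding-curve fits, with green signal normalised to red-channel RNA signal and control-cluster median Fmax.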

[1] = designed as: ON switch for flavin mononucleotide, no ligand
[2] = ligand present: flavin mononucleotide, designed as: ON switch for flavin mononucleotide
[3] = designed as: OFF switch for flavin mononucleotide, no ligand
[4] = ligand present: flavin mononucleotide, designed as: OFF switch for flavin mononucleotide

Sequence | apparent Kd [1] [nM] | apparent Kd [2] [nM] | apparent Kd [3] [nM] | apparent Kd [4] [nM]
GUAGAACAUGAGGAUCACCCAUGUGAAGACGCAUGAGGAUAUAUACGUAAAUAGCAUACGAUAGAAGGCAUGAUAA | 51.8 | 26.8 |  | 
AUGGCUAAUGAGAAGGUGUAUAUAAAUUAUAUACAAGGAUAUCGGUCAAGCAUGAAAACAUGAGGAUCACCCAUGUUAAGCCAU | 8.11 | 7.01 |  | 
UAUUGUUCCUGAGGAUAUCAGUUGUUUGCAUUAUGAGAAGGCAGUACAUGAGGAUCACCCAUGUUGGGAUUUGAUAGAAUGAUA | 185 | 195 |  | 
AACGACUGAGGAUAUACAUGAGGAUCACCCAUGUAUUGAAAUACGUGCUUGGUCAACUGUAGAAGGCAGAAUAA |  |  | 15.7 | 40.6
CGUUUGGGAGGAUAUCCAAUAUAUGACAUGAGGAUCACCCAUGUUUCCACUCGUACCUCCGGAGAAGGCCCUGCGU |  |  | 22.9 | 21
GCGAUUUUGUAAGGAUAUACACGAGUUUUAAGUGUAGAAGGUACUUACAUGAGGAUCACCCAUGUAUAAAUGUAUAAUGGUCGC | 12.4 | 9.82 |  | 
AAAAAGUCAGGAUAUAGAAAAGGUCACGAAAGUGACAAAGGCUAGAAGGGACAUGAGGAUCACCCAUGUAAAAA |  |  | 31.9 | 31.1
UCCAACCCUGUGAGGAUAUCGUCCAUUUUUUGUUCCGAGAAGGCACAUGAGGAUCACCCAUGUUUUUUAUUUUU |  |  | 28.1 | 93.7
UCGGCGCGAGGAUAUACGUUUGCUUUUUAGGAUCGUUGCGUACAUGAGGAUCACCCAUGUAGAAGGCGCGCCGC |  |  | 14.6 | 19.5
UUUUACCAAGGAUAUACAUUUUUUUUAUUAUUUUCAUUAUAACAUGAGGAUCACCCAUGUAGAAGGUGGAUUUU |  |  | 54 | 47.9
AGUGUCAUCGAGAAGGCCUCAACAUGAGGAUCACCCAUGUUGCAAAAUGGGAGGAUAUCGCGCAAAAAGCUACGUUUCGUAGCA | 43.1 | 6.96 |  | 
UUGUACAUAGGAUAUAGUUGUUUCUACAUGAGGAUCACCCAUGUUAUUCCUCUCUCCCUUCUAGAAGGAUGUUUUU |  |  | 40.9 | 38
CAUAUGGGAGGAUAUGCAUAGAUAAAGAAACAUGUUCAACCACAUGAGGAUCACCCAUGUAGAAGGCCCAUAUG |  |  | 29.6 | 162
CGCUGUCACGCAGGAUAUGCAUUGGAUUACAAUGCAGAAGGGCGAUCACAUGAGGAUCACCCAUGUGUAGACAGUGAAGAAGAG | 728 | 47.1 |  | 
ACCAAGCGAGGAUAUACUUAGAUUUUUUCGUUUAGUCUCGAACAUGAGGAUCACCCAUGUAGAAGGUGCUUCAC |  |  | 47.8 | 46.5
CGUGCGUAUGUGAGGAUAUGCUGGUCCUUGGAUCAGCAGAAGGCACAUGAGGAUCACCCAUGUGGUGUCGUACU |  |  | 297 | 19.2
GGAUAGGACAGAGGAUAUACGUGCUAGAGAUACCAGCAAAAUUUCCUCACAUGAGGAUCACCCAUGUAGAAGGCUGUCCUAUCG |  |  | 31.9 | 558
GCGAUAACAUGAGGAUCACCCAUGUAUGUGGCGGGCCCUACGAGAAGGCCAUGUAACAAAUACAUGGAGGAUAUCGGAUGAGUU | 153 | 26.6 |  | 
AUCGUGUUAGGAUAUACACGUCGCUGGGUAGCUAGCGAUGGGUAGAAGGAACAUGAGGAUCACCCAUGUUCGGG |  |  | 178 | 188

Sequence | apparent Kd [1] [nM] | apparent Kd [2] [nM] | apparent Kd [3] [nM] | apparent Kd [4] [nM]
GGGUACAUCGGAGGAUAUCAAGUAAAUACAUGAGGAUCACCCAUGUCGAUGGAGACAUCGGAGAUUGAGAAGGCCGAUGUACCG | 6 | 5.42 |  | 
AUCGCUCAGCAGAAGGGACUGACAUGAGGAUCACCCAUGUCUUUUAUGGUCAGGAUAUGUUGCCGAACCACGAAAAGUGGGUGC | 25.7 | 9.27 |  | 
CCCUCACAUGAGGAUCACCCAUGUCAGGAUAUCUCACAUCAGCCUUAGGCCGAUGUCUAGAGAAGGGACGUAUC |  |  | 22.7 | 30.3
UGGUUUGGGCUAGAUGCACAGACAUGAGGAUCACCCAUGUCUGAGGAUAUGCGUCAACAUAGGCAGCAGAAGGCAGACAUUCGC |  |  | 16.8 | 30.5
CAUGAUCAUGUAGGAUAUAUACUGGAAUACAGUAUAGAAGGACAUGAGGAUCACCCAUGUUAUGUGCCUCCAAGUAAGAUCAUG |  |  | 18.5 | 24.7
GGAUCGAGUGUGAGGAUAUGCUGGUCCUUGGAUCAGCAGAAGGCACAUGAGGAUCACCCAUGUGAUAUCGAUCC |  |  | 56.1 | 541
GCAUCUCUAUUAGAACCGAUACGAACAUGAGGAUCACCCAUGUAGGAUAUGCUAAAAGUUGUGUUGCAGAAGGACAUUUAAUGC |  |  | 9.49 | 8.64
GCGGAACAUGAGGAUCACCCAUGUGGAGGGUGUAAAGGAUAUUAUAGAGAGAAGGUAGGGUAAGAAGGUUGCUGGG | 843 | 763 |  | 
UCCUGAUUGAGAGUUAGGAGUGGUAGAAGGCGACCGGUGCCAGAUGACAUGAGGAUCACCCAUGUCGAGGAUAUACCACAGAAU |  |  | 8.04 | 15.4
AGUUGGCGAGGAUAUACAUGAGGAUCACCCAUGUGGUCCUGCGAUGGUGUCGCCCUUUGUAGAAGGCGCGGGUC |  |  | 35 | 28.1
CUACGUGUCGAGAAGGGCUCACGUAACGGAACAGCAGGAUAUCGACAUGAGGAUCACCCAUGUCGGAACGAACGGAUCUUUAAU |  |  | 7.24 | 8.18
ACAUGAGGAUCACCCAUGUUGACAUAGGAUAUACAACAUUAGUUUCAUUCAUGUAAACUUUGAUAGUAGAAGGAUGGUACAUGA |  |  | 13.2 | 13
CGAACCAUGUAGAAGGCUGUCUUAAAAUAGGACAGAGGAUAUACAUGAGGAUCACCCAUGUACUCCUUUAAAAGGUUCGAAAUA |  |  |  | 7.03
CCUGUGUGAGGAUAUGGUGUUAAAAAAAAGGAAUAGCUCCUCCAGAAGGCACAUGAGGAUCACCCAUGUCGUGG |  |  | 23.4 | 57.1
CGUGCAUAUGUAGGAUAUGGUUAUCUAUGUCUAGUUACUAGACAUAGAUAACCAGAAGGACAUGAGGAUCACCCAUGUAGCACG |  |  | 9.7 | 17.4
UUUGUAUAGCAAGGAUAUGUUUAAUUAUAGUUGCCUCAUACAUGAGGAUCACCCAUGUUUUACUUACAGAAGGUGCAAUGAUUU |  |  | 316 | 317
UUAUUGUGAGGAUAUCCAAUAUAUGACAUGAGGAUCACCCAUGUUUCCACUCGUACCUCCGGAGAAGGCACUUAUU |  |  | 32.7 | 29.4
UAACAUGUCCGAGGAUAUCUGGAAACAUUUUCAAGAGAAGGCGGACAUGAGGAUCACCCAUGUCUCUCCUCAUCAACUACAAAU |  |  | 8.61 | 57.5
UGUCCAUAGCAGAAGGCACAUCCACAAAAUAAAACAUGAGGAUCACCCAUGUGAGGAUAUGCUAUGGACUAAGAGCGAAAGCUC |  |  | 5.44 | 21.8

Sequence | apparent Kd [1] [nM] | apparent Kd [2] [nM] | apparent Kd [3] [nM] | apparent Kd [4] [nM]
UAGAUGGGAGGAUAUGCAUAGAUACAGAUUCGUGUAGUGCUACAUGAGGAUCACCCAUGUAGAAGGCCCGUCUU |  |  | 14.8 | 37.6
UGUCCAUAGCAGAAGGACAUGAAUAAACAUGAAAACAUGAGGAUCACCCAUGUAGGAUAUGCUAUGGACUAAGAGCGAAAGCUC |  |  | 7.06 | 48.1
AAGCUGGUAGGAUAUACUAGGGCAACUAAUGCGCCGAUAGGACAUGAGGAUCACCCAUGUAGAAGGGCCAGAAA |  |  | 80.1 | 93.1
AUAUUAUUGAUCCAUUUUUUCAACAUGAGGAUCACCCAUGUGCAGGAUAUCGUGUGUUUUAUCAACGAGAAGGGCAAAUUCAUU |  |  | 94.2 | 215
CAUAUGUCAGGAUAUUAUCUCAAGGUAUUCGUUACUAACGAUAAGAAGGGACAUGAGGAUCACCCAUGUGCCGC |  |  | 18.4 | 24.2
ACUGUUUGAUUCCUCUUUUACAUGAGGAUCACCCAUGUUAUCGAGGAUAUGCAUUAGAGUGUUUAGCAGAAGGCGAUGUAAUUG |  |  | 6.51 | 20.8
AGUGUUGGAGGAUAUACAUGAGGAUCACCCAUGUACAUCACACAGUAUAUCAAACCAUGUAGAAGGCCAAUACA |  |  | 18.2 | 36.4
GUCGGAAACGACAAAAGUAUGGAUCCAGAAGGCAUGAACAUGAGGAUCACCCAUGUCUAAAGAUAUGAGGAUAUGGAUCCAUAC | 6.66 | 4.44 |  | 
AAUAGUACAGGAUAUACAUGAGGAUCACCCAUGUGAAAAUUAAGUGGCGUACCACAAAGUAGAAGGGUACUGGA |  |  | 22.8 | 71.4
UGUAUGUAGGCAGGAUAUACAUGAAUAUAUAUGAUGUAGUAUGAUGUAACAUGAGGAUCACCCAUGUAGAAGGGCCAGUGUAUG |  |  | 77.8 | 129
UUUAAACAGUCAGGAUAUGUAACGCACAACGGCGCAGAAGGGACAUGAGGAUCACCCAUGUUAUGGUUCUGGUACUAUGACGUU |  |  | 18.4 | 22.9
UCCACUGCUGAGAAGGGAUAGAUAUCGUUCUAGUCAGGAUAUCAAUACAGUGCAGCAUGAGGACAUGAGGAUCACCCAUGUAUU | 14.2 | 10.9 |  | 
UUGGACGUCGUAGGAUAUGUAGGAUAUUCCUACAUGAGGAUCACCCAUGUUGACAUGGAAGAAGGACAGAAUGACGAUGUCCAU | 374 | 5.51 |  | 
ACCAUUUACUAGUUUUCUAUACAUGAGGAUCACCCAUGUUUUUAGGAUAUCAGCGUGAAACACGCUGAGAAGGAAGAACAAUCG |  |  | 19.1 | 24.6
GCCAUCGCAUGAGGAUAUGCUCCCGUUUCGGGAGCAGAAGGCAUGUCAUAAGACAUGAGGAUCACCCAUGUGGUUAAGAUGGCA | 335 | 12.4 |  | 
CCGUCACAUGAGGAUCACCCAUGUCAGGAUAUCUAUCAUAGCAUCGAAAGAUGCGGGUAGAGAAGGGACUAUCC |  |  |  | 22.6
AGUACAUCAGGAUAUACAUGAAAGAUCAUCAUGACCUUUCUACAUGAGGAUCACCCAUGUAGAAGGGAUGUACA |  |  | 20.2 | 38
CCUCGCUGUUAGAAGGCACCUUCGGCUUUGGCUUUUGGAGUUGGGCGAUGGUGAGGAUAUAACAUGAGGAUCACCCAUGUUCAA |  |  |  | 65.1
